From ChEMBL document CHEMBL2417436, “Synthesis and biological effects of novel 2-amino-3-(4-chlorobenzoyl)-4-substituted thiophenes as allosteric enhancers of the A1 adenosine receptor” (Eur J Med Chem, 2013)

Key:
[1] = molecular target: T1, Adenosine receptor A3 (Homo sapiens) (UniProt P0DMS8); assay: Displacement of [3H]MRE-3008-F20 from human adenosine A3 receptor expressed in CHO cells at 10 uM after 120 mins by scintillation counting
T1 sequence (whole entry): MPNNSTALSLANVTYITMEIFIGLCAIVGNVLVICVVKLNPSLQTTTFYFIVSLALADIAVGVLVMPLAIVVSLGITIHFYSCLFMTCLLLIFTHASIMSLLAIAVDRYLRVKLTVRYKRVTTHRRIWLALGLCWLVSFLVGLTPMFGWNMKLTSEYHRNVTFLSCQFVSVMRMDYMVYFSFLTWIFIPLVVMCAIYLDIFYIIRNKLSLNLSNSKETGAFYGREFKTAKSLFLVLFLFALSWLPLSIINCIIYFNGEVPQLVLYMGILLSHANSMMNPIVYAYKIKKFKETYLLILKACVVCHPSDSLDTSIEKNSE

[2] = molecular target: Adenosine receptor A2a (Homo sapiens) (UniProt P29274); assay: Displacement of [3H]ZM 241385 from human adenosine A2A receptor expressed in CHO cells at 10 uM after 60 mins by scintillation counting; type: cell-based
Chain of Adenosine receptor A2a (Homo sapiens) (P29274 whole entry): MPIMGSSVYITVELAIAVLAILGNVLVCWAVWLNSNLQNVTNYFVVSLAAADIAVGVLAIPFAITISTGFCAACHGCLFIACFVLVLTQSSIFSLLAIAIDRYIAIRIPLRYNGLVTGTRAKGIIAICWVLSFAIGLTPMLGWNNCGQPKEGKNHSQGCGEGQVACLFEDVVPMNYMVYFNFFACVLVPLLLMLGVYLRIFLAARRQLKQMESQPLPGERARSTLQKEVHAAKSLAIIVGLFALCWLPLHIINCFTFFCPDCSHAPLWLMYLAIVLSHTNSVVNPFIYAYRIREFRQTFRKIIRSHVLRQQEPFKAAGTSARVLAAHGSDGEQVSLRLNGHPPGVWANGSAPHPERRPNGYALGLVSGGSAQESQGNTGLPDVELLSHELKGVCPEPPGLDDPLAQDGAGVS
Summary of the method: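 hA2ACHO membranes in 50 mM Tris HCl, 10 mM MgCl2, pH 7.4, 4 °C for 60 min. [3H]ZM 241385 given as 1 nM in methods and 2 nM in table footnote. Compound at 10 μM from 100-fold DMSO stock, 1% DMSO final. Nonspecific binding with 1 μM ZM 241385. Filtration and scintillation counting. Percent inhibition of control specific binding, ±SEM, n=3.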

[3] = molecular target: T2, Adenosine receptor A1 (Homo sapiens) (UniProt P30542); assay: Allosteric enhancement of human adenosine A1 receptor expressed in CHO cells assessed as inhibition of forskolin-induced cAMP production at 10 uM after 10 mins; type: functional, cell-based
T2 sequence (whole entry): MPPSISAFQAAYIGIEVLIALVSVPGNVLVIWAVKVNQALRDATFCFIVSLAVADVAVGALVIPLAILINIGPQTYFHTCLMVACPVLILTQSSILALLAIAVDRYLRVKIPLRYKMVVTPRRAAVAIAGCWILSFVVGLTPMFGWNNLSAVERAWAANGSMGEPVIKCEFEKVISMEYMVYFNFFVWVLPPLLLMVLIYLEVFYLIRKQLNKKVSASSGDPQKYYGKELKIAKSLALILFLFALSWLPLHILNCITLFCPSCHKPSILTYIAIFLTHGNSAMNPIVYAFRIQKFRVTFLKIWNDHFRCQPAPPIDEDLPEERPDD
Summary of the method: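 Whole hA1CHO cells (10⁶/mL) preincubated 10 min at 37 °C in phosphate buffer with adenosine deaminase (1.0 IU/mL) and Ro 20-1724 (0.5 mM). Compound alone at 10 μM for a further 10 min; forskolin 1 μM for 5 min. TCA stop, ether extraction, cAMP by [3H]-cAMP protein-binding competition assay. Expressed as pmol/10⁶ cells; mean ± SEM, three experiments.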

[4] = molecular target: T2, Adenosine receptor A1 (Homo sapiens); assay: Displacement of [3H]DPCPX from human adenosine A1 receptor expressed in CHO cells at 10 uM after 120 mins by scintillation counting
[5] = molecular target: T2, Adenosine receptor A1 (Homo sapiens); assay: Allosteric enhancement of human adenosine A1 receptor expressed in CHO cells assessed as increase of [3H]CCPA Bmax at 10 uM after 90 mins; type: cell-based
Summary of the method: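 Saturation of [3H]CCPA (0.05–20 nM) on hA1CHO membranes in 50 mM Tris-HCl, pH 7.4, with or without compound at final 10 μM. Triplicate, 25 °C, 90 min. Nonspecific binding defined with 1 μM R-PIA. Filter-bound radioactivity counted. KD and Bmax fitted by weighted nonlinear least squares; Bmax shift versus control. Mean ± SEM, n=3.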

[6] = molecular target: T2, Adenosine receptor A1 (Homo sapiens); assay: Allosteric enhancement of human adenosine A1 receptor expressed in CHO cells assessed as increase of CCPA Ki at 10 uM after 90 mins by [3H]DPCPX radioligand binding assay; type: cell-based
Summary of the method: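 hA1CHO membranes (50 mM Tris-HCl, pH 7.4, adenosine deaminase-treated). [3H]DPCPX 1 nM competed by CCPA (0.01 nM–1 μM) with or without test compound at 10 μM. Triplicate, 90 min at 25 °C. Nonspecific binding taken with 1 μM DPCPX. Filtration, then scintillation counting. Ki by Cheng–Prusoff. Shift = Ki(CCPA)/Ki(CCPA+enhancer). Mean ± SEM, n=3.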

[7] = molecular target: T2, Adenosine receptor A1 (Homo sapiens); assay: Allosteric enhancement of human adenosine A1 receptor expressed in CHO cells assessed as inhibition of CCPA-induced cAMP production at 100 nM after 10 mins; type: functional, cell-based
Summary of the method: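 Intact hA1CHO cells (10⁶/mL) in phosphate buffer with adenosine deaminase 1.0 IU/mL and Ro 20-1724 0.5 mM, preincubated 10 min at 37 °C. Compound 100 nM plus CCPA 1 pM added for 10 min, then forskolin 1 μM for 5 min. Stopped with cold 6% TCA, ether-extracted. cAMP measured by [3H]-cAMP competition with adrenal binding protein (4 °C, 150 min). pmol/10⁶ cells, mean ± SEM of three.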

| SMILES | inhibition [1] | inhibition [2] | inhibition [3] | inhibition [4] | fold change (FC) [5] | fold change (FC) [6] | inhibition [7] |
| --- | --- | --- | --- | --- | --- | --- | --- |
| CN(C)Cc1c(-c2ccccc2)sc(N)c1C(=O)c1ccc(Cl)cc1 | 2% | 1% | 6% | 1% | 1.1 | 1 | 10% |
| CCN(CC)Cc1csc(N)c1C(=O)c1ccc(Cl)cc1 | 2% | 1% | 5% | 0% | 1 | 1 | 12% |
| Nc1scc(CSc2ccccc2)c1C(=O)c1ccc(Cl)cc1 | 5% | 1% | 18% | 1% | 2.2 | 2 | 21% |
| Nc1sc(-c2ccccc2)c(CN(C2CCCCC2)C2CCCCC2)c1C(=O)c1ccc(Cl)cc1 | 7% | 1% | 31% | 6% | 3.5 | 3.2 | 28% |
| Cc1sc(N)c(C(=O)c2cccc(C(F)(F)F)c2)c1C | – | 0% | 18% | 0% | 1.3 | 1.6 | 20% |
| CN(Cc1ccccc1)Cc1c(-c2ccccc2)sc(N)c1C(=O)c1ccc(Cl)cc1 | 6% | 3% | 4% | 1% | 1.1 | 1.1 | 11% |
| CCCN(CCC)Cc1c(-c2ccccc2)sc(N)c1C(=O)c1ccc(Cl)cc1 | 11% | 1% | 28% | 1% | 3.1 | 2.5 | 29% |
| CCN(CC)Cc1c(-c2ccccc2)sc(N)c1C(=O)c1ccc(Cl)cc1 | 9% | 5% | 25% | 1% | 2.8 | 2.4 | 27% |
| CCCCN(C)Cc1c(-c2ccccc2)sc(N)c1C(=O)c1ccc(Cl)cc1 | 5% | 1% | 5% | 1% | 1.1 | 1.1 | 12% |
| CC(C)N(Cc1c(Br)sc(N)c1C(=O)c1ccc(Cl)cc1)C(C)C | 3% | 1% | 12% | 1% | 1.5 | 1.4 | 14% |
| CC(C)N(Cc1c(-c2ccccc2)sc(N)c1C(=O)c1ccc(Cl)cc1)C(C)C | 11% | 6% | 9% | 5% | 1.2 | 1.3 | 12% |

The next lines start with the values.

| inhibition [1] | inhibition [2] | inhibition [3] | inhibition [4] | fold change (FC) [5] | fold change (FC) [6] | inhibition [7] | SMILES |
| --- | --- | --- | --- | --- | --- | --- | --- |
| 7% | 1% | 56% | 1% | 6.5 | 6.3 | 52% | Nc1scc(CN2CCC3(CC2)Oc2cccc(F)c2O3)c1C(=O)c1ccc(Cl)cc1 |
| 6% | 0% | 43% | 1% | 4.8 | 3.7 | 41% | COc1ccc2c(c1)cc1n2CCN(Cc2csc(N)c2C(=O)c2ccc(Cl)cc2)C1 |
| 1% | 4% | 7% | 1% | 1.2 | 1.1 | 11% | Nc1scc(CN2CCN3c4ccc(Cl)cc4CC3C2)c1C(=O)c1ccc(Cl)cc1 (stereo unspecified) |
| 1% | 0% | 24% | 1% | 2.8 | 2.6 | 28% | Cn1c2c(c3cc(Cl)ccc31)CN(Cc1csc(N)c1C(=O)c1ccc(Cl)cc1)CC2 |
| 11% | 1% | 11% | 5% | 1.3 | 1.4 | 16% | Cc1ccc(OCc2csc(N)c2C(=O)c2ccc(Cl)cc2)cc1 |
| 2% | 1% | 28% | 2% | 3.1 | 2.9 | 27% | Cn1c2c(c3ccccc31)CN(Cc1csc(N)c1C(=O)c1ccc(Cl)cc1)CC2 |
| 8% | 1% | 10% | 1% | 1.2 | 1.2 | 15% | Nc1scc(COc2ccc(F)cc2)c1C(=O)c1ccc(Cl)cc1 |
| 6% | 3% | 48% | 0% | 5.1 | 4.2 | 45% | Cc1ccc2c(c1)OC1(CCN(Cc3csc(N)c3C(=O)c3ccc(Cl)cc3)CC1)O2 |
| 7% | 1% | 42% | 1% | 4.4 | 4 | 40% | CN(Cc1ccccc1)Cc1csc(N)c1C(=O)c1ccc(Cl)cc1 |
| 11% | 0% | 19% | 0% | 2.3 | 1.9 | 18% | CCN(Cc1csc(N)c1C(=O)c1ccc(Cl)cc1)c1ccccc1 |
| 4% | 2% | 28% | 3% | 3.2 | 3.4 | 26% | CN(Cc1csc(N)c1C(=O)c1ccc(Cl)cc1)c1ccc(F)cc1 |
| 5% | 1% | 46% | 2% | 5 | 4.9 | 47% | Cc1cccc2c1OC1(CCN(Cc3csc(N)c3C(=O)c3ccc(Cl)cc3)CC1)O2 |
| 5% | 3% | 71% | 0% | 8.1 | 7.6 | 72% | Nc1scc(CN2CCN3c4ccccc4CC3C2)c1C(=O)c1ccc(Cl)cc1 (stereo unspecified) |
| 12% | 0% | 51% | 1% | 6.3 | 6 | 55% | CC(C)(C)c1ccc2c(c1)OC1(CCN(Cc3csc(N)c3C(=O)c3ccc(Cl)cc3)CC1)O2 |
| 12% | 0% | 22% | 8% | 2.5 | 2.2 | 21% | CN(Cc1csc(N)c1C(=O)c1ccc(Cl)cc1)c1ccc(Cl)cc1 |
